According to ChEMBL document CHEMBL1137076, “New arylpiperazine 5-HT(1A) receptor ligands containing the pyrimido[2,1-f]purine fragment: synthesis, in vitro, and in vivo pharmacological evaluation” (J Med Chem, 2004):

Assays:
Mus musculus = species: Mus musculus; assay: Ability to inhibit 8-OH-DPAT-induced hypothermia was taken as a measure of presynaptic antagonistic activity; Antagonist; format: functional, organism-based; conditions: filed as antagonist
[1] = target: T1, 5-hydroxytryptamine receptor 1A (Rattus norvegicus, UniProt P19327); assay: Ability to bind to central serotonin 5-hydroxytryptamine 1A receptor in vitro in hippocampus of the rat brain using [3H]8-OH-DPAT radioligand; format: tissue-based
T1 sequence (P19327 whole entry): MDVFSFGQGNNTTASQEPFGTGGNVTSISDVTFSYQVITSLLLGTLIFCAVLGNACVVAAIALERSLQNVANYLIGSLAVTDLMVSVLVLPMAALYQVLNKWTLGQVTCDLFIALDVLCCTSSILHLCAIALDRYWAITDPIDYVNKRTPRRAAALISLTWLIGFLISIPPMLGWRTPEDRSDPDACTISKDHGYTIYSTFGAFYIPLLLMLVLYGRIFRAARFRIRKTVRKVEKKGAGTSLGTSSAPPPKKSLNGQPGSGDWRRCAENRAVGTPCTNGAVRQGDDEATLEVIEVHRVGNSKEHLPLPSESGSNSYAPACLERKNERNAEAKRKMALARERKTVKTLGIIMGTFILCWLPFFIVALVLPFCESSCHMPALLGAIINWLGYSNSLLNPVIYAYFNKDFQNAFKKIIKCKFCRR
Method in brief: (§1)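 Competition binding in rat brain tissue: hippocampus with [3H]-8-OH-DPAT (5-HT1A); cortex with [3H]-ketanserin (5-HT2A) or [3H]-prazosin (α1). Ki from at least three experiments using 10–14 concentrations (10⁻¹⁰–10⁻⁵ M), each in triplicate.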

[2] = target: T2, 5-hydroxytryptamine receptor 1A (Mus musculus) (UniProt Q64264); assay: Compound was tested for hypothermia with the activation of presynaptic 5-HT1A receptor agonist (8-OH-DPAT) in mice; Antagonist; format: functional; conditions: filed as antagonist
T2 sequence (whole entry): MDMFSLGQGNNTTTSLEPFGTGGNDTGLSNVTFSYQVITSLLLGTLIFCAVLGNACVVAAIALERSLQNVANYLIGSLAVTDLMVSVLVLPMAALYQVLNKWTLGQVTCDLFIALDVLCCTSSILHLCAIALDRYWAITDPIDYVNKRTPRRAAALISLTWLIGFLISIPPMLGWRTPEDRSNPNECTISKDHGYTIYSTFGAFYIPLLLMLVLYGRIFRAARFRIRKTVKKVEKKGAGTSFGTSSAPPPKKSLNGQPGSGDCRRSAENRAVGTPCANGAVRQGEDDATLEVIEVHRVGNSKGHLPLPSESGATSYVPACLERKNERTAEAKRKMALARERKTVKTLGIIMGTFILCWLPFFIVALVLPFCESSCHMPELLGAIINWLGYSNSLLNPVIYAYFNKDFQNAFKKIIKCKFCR

[3] = target: 5-hydroxytryptamine receptor 2A (Rattus norvegicus, UniProt P14842); assay: Ability to bind to central serotonin 5-hydroxytryptamine 2A receptor in vitro in cortex of the rat brain using [3H]ketanserin radioligand; format: tissue-based; method in brief: as §1
Chain of 5-hydroxytryptamine receptor 2A (P14842 whole entry): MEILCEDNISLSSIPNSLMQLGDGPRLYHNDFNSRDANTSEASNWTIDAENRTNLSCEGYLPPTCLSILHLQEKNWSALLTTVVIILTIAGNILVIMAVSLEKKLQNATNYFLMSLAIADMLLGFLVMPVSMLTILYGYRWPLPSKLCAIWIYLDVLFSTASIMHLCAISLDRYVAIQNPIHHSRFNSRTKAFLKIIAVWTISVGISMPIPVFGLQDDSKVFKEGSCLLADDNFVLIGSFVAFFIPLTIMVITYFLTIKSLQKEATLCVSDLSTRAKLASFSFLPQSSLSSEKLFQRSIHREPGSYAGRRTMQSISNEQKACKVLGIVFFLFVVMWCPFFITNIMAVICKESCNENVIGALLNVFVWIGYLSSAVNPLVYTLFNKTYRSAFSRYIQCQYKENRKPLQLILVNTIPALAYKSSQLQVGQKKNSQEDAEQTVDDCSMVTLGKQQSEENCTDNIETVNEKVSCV

**Q.** Cn1c(=O)c2c(nc3nc(NCCN4CCN(c5ccccc5)CC4)ccn32)n(C)c1=O was tested. Which Functional profile (Mus musculus) did it give?
**A.** Its Functional profile is “Antagonist”.

**Q.** What about the Ki [1] of the same molecule?
**A.** Its Ki is 11.5 nM.

**Q.** What about the Functional profile [2] of the same molecule?
**A.** The Functional profile was “Antagonist”.

**Q.** And the Ki [3]?
**A.** The Ki was 326 nM.
